Bioassay records (PubChem BioAssay)
Only some compounds are listed: those with a hit (about 2.3% of all), similar ones and a draw of the others.
TRPC4 agonist = activators of mouse TRPC4 channel, primary screen, Fluo4 calcium, HEK293 TRPC4beta/mu-opioid cells; Short transient receptor potential channel 4 (Mus musculus), Q9QUQ5; Fluo4 calcium fluorescence; active compounds read high; B-score at 10 µM; hit rate 0.49% among 310,000;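 active means B-score above 5 SD of library B-scores, and initial fluorescence ratio not above library mean plus 5 SD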;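 further: positive B-score marks a calcium rise read as TRPC4 activation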
Target sequence (Q9QUQ5 whole entry, looked up): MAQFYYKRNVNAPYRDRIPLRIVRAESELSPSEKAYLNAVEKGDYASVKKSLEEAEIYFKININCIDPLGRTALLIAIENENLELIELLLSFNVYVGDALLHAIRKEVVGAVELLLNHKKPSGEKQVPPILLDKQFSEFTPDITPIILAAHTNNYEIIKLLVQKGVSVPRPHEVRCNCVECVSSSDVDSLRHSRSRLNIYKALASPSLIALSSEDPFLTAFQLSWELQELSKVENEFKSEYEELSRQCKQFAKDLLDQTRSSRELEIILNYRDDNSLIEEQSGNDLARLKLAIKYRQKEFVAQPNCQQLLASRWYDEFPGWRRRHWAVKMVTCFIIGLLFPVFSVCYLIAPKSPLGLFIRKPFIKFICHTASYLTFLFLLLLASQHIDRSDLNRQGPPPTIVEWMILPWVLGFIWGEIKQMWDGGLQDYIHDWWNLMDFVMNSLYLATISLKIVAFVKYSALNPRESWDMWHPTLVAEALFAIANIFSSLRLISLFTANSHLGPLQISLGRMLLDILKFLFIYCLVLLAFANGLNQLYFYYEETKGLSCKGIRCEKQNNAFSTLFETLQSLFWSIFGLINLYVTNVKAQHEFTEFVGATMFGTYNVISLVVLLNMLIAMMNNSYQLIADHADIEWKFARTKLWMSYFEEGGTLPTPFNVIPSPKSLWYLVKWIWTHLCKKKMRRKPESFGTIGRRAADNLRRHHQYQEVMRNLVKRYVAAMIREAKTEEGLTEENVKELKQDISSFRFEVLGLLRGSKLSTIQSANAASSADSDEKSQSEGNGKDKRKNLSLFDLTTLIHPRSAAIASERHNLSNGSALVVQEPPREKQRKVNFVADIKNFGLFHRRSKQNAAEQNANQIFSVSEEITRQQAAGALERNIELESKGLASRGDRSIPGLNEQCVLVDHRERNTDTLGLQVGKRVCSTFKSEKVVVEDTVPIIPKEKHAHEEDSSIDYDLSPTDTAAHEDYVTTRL
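Assay system: HEK293 stable line with TRPC4beta plus mu-opioid receptor. Times: dye 45 min RT, read 110 s. Measured by: kinetic Fluo4 calcium fluorescence. Measure: B score of integrated ratio. Controls: assay buffer as low control, maximal DAMGO as high control.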
TRPC4 block = inhibitors of mouse TRPC4 channel, primary screen, Fluo4 calcium, HEK293 TRPC4beta/mu-opioid cells; Short transient receptor potential channel 4 (Mus musculus), Q9QUQ5; AID 2247, 2010; B-score at 10 µM; hit rate 0.39% among 300,000; DAMGO-evoked Fluo4 calcium flux; active compounds read low;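 active means B-score over 3 SD under the library average, no early fluorescence shift, positive overall ratio signal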
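Assay system – HEK293 line stably carrying TRPC4beta and mu-opioid receptor · Doses – single dose · Detection – Fluo4 calcium-dye fluorescence, kinetic read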
TRPC4 potent = positive allosteric modulators of TRPC4, primary screen, cell-based, mouse TRPC4beta, HEK293 mu-opioid, Fluo-4 calcium | AID 2227, 2009 | Short transient receptor potential channel 4 (Mus musculus), Q9QUQ5 | hit rate 0.42% among 310,000 | DAMGO EC20, Fluo-4 Ca2+ flux; active compounds read high | B-score at 10 µM;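 active means B-score of calcium response area above 5 SD of library B-scores, with initial fluorescence ratio within 5 SD of library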;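 further: B-score of integrated fluorescence ratio over time as area under calcium response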
TRPC6 activator = mouse TRPC6 channel activators, primary screen, cell-based, HEK293, membrane potential dye; Short transient receptor potential channel 6 (Mus musculus), Q61143; HEK293-TRPC6 membrane potential dye fluorescence; active compounds read high; hit rate 0.13% among 310,000; B-score at 10 µM;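 active means B-score of the integrated fluorescence ratio above library mean plus 3 SD, and starting fluorescence ratio within library mean plus 5 SD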;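 further: higher score means more depolarization so channel activation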
TRPC6 inh = mouse TRPC6 channel inhibitors, primary screen, cell-based, HEK293, membrane potential dye | Short transient receptor potential channel 6 (Mus musculus), Q61143 | ACh-evoked depolarization; active compounds read low | B-score at 10 µM | hit rate 1.1% among 310,000;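 active means B-score under library mean minus 3 SD, initial fluorescence not abnormally high, positive integrated signal ratio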;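 further: B-score derived from integrated fluorescence ratio over the kinetic read; more negative B-score means stronger inhibition of depolarization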
Active calls of the source: *; i = inactive.

SMILES | TRPC4 agonist | TRPC4 block | TRPC4 potent | TRPC6 activator | TRPC6 inh
O=C(c1cccc(C(F)(F)F)c1)C1CCCN(Cc2ccccc2O)C1 (stereo not given) | i | -9* | i | i | i
CCOC(=O)C1(c2ccccc2)CCN(CCC(=O)Nc2ccccc2OC)CC1 | 50* | i | i | i | i
C[C@@H](N)Cc1cnc[nH]1 | 197* | i | i | i | i
CN1CCC(OC(=O)Cc2ccccc2)CC1 | i | i | i | i | i
CC1CN(c2ccc([N+](=O)[O-])cc2Cl)CCN1 (stereo not given) | 63* | i | 66* | i | i
C[N+]1(CCC(C(N)=O)(c2ccccc2)c2ccccc2)CCCCC1 | i | i | i | i | -9.7*
CCn1ccnc1CN1CCCC(C(=O)c2cc(Cl)ccc2OC)C1 (stereo not given) | i | i | i | i | i
Cc1nc2ccccc2c(=O)n1-c1ccc(-c2ccccc2)cc1 | i | i | i | i | i
CC(C)Oc1ccc(CCN)cc1Cl | i | i | i | i | i
N#Cc1ccc(N2CCNCC2)c(F)c1 | 53* | i | i | i | i
Cn1cnnc1Sc1cc(N2CCNCC2)ccc1[N+](=O)[O-] | i | i | i | i | i
CN1CCN(c2ccc([N+](=O)[O-])cc2Cl)CC1 | i | i | 27* | i | i
CC(C)n1c(O)c(C2c3cc(Cl)ccc3Oc3[nH]c(=O)n(C(C)C)c(=O)c32)c(=O)[nH]c1=O (stereo not given) | i | i | i | i | i
Cc1cc(-c2ccccc2)cc(C)[n+]1Cc1ccccc1 | 106* | i | i | i | i
CCCN1CCC[C@@H]2Cc3[nH]ncc3C[C@H]21 | i | i | i | i | i
CCOc1ccc(N2C(=O)NC(=O)/C(=C/c3cnc(SC)nc3)C2=O)cc1 | i | i | i | i | i
O=C(c1ccc(C(F)(F)F)cc1)C1CCCN(Cc2ccncc2)C1 (stereo not given) | 51* | i | i | i | i
N#Cc1cc(F)c(N2CCNCC2)cc1Cl | i | i | i | i | i
COc1cc(/C=C/[N+](=O)[O-])ccc1O | i | i | i | i | i
CC(N)Cc1c[nH]c2c1ccc1ccccc12 (stereo not given) | 92* | i | i | i | i
O=[N+]([O-])c1cccnc1N1CCCNCC1 | i | i | i | i | i
CCCN1CCC[C@@H]2Cc3nc(N)ncc3C[C@H]21 | i | i | 11* | i | i
CCC(CC)C(=O)NC1CCSC1=O (stereo not given) | i | i | i | i | i
COc1ccc(C(=O)C2CCCN(Cc3cnc(C)s3)C2)cc1OC (stereo not given) | i | i | i | i | i
COC(=O)c1ccc(C(C(=O)NC2CCCCC2)N(CCN2CCOCC2)C(=O)Cc2cccs2)cc1 (stereo not given) | i | i | i | i | i
SMILES | TRPC4 agonist | TRPC4 block | TRPC4 potent | TRPC6 activator | TRPC6 inh
COc1ccc(NC(=O)c2cn(CCC#N)nc2-c2cccc(Br)c2)cc1 | i | i | i | i | i
O=c1[nH]c(Cl)ccc1CN1CCOCC1 | i | i | i | i | i
Clc1ccc(OCC#CCN2CCCC2)cc1 | i | i | 24* | i | i
CN(C)C(CNC(=O)Cc1c(Cl)cccc1Cl)c1ccccc1 (stereo not given) | 219* | i | i | i | i
CC/C(=C\C=C\[C@@H]1C=C[C@@H]2CCC[C@H]2[C@@H]1C(=O)c1ccc[nH]1)[C@@H]1O[C@@H]([C@@H](C)C(=O)O)CC[C@@H]1C | 67* | i | i | i | i
COc1ccc(CC2C(=O)NC(=O)NC2=O)c(OC)c1 | i | i | i | i | i
COc1ccc(CN2CCCC(C(=O)c3sccc3C)C2)cc1O (stereo not given) | i | -7* | i | i | i
C=C(C)[C@@]12OC3(c4ccccc4)O[C@@H]1C1[C@@H]4O[C@]4(CO)[C@@H](O)[C@]4(O)C(=O)C(C)=C[C@H]4[C@@]1(O3)[C@H](C)[C@H]2OC(=O)/C=C/C=C/c1ccccc1 (stereo not given in full) | i | -6* | i | i | i
O=C(COc1ccccc1)NCCc1cnc[nH]1 | i | i | i | i | i
O=C1CNC(c2ccccc2Cl)c2cc(Br)ccc2N1 (stereo not given) | i | i | i | i | i
COc1ccccc1CCNC1CCCCCC1 | i | i | i | i | i
COc1cc(CN2CCCC(C(=O)c3sccc3C)C2)cc(OC)c1O (stereo not given) | i | i | i | i | i
COC(=O)C1=CCCN(C)C1 | 99* | i | i | i | i
COc1ccc(CNC(=O)/C=C/c2ccc3[nH]cc(CCN(C)C)c3c2)cc1 | 45* | i | i | i | i
CC1CCCC(C)N1/N=C/c1c[nH]c2ccc(Br)cc12 (stereo not given) | i | i | 34* | i | i
C/C(=N\N1CCN(C)CC1)c1c(O)n(Cc2ccccc2)c(=O)[nH]c1=O | i | i | i | i | i
O=[N+]([O-])c1ccc(-[n+]2c(-c3ccccc3)cc(-c3ccccc3)cc2-c2ccccc2)cc1 | i | i | i | i | i
CCOC(=O)c1cc(C)n(CCc2cnc[nH]2)c1C | 138* | i | i | i | i
O=S(=O)(c1ccccc1)N1CN2CCN(C2)C1 | i | i | i | i | i
CC(=NCCN1CCCCC1)c1c(O)n(-c2ccccc2)c(=O)[nH]c1=O | i | i | i | i | i
CC(N)Cc1c[nH]c2cc3c(cc12)OCCO3 (stereo not given) | 143* | i | i | i | i
COc1ccc(C(CNC(=O)CCc2ccsc2)N(C)C)cc1 (stereo not given) | 108* | i | i | i | i
CC(N)Cc1c[nH]c2ccc(Cl)cc12 (stereo not given) | i | i | 13* | i | i
O=C(O)C1C2CCC(O2)C1C(=O)Nc1ccc(Cl)cc1 (stereo not given) | i | i | i | i | i
COc1ccc2[nH]cc(CCN(C)C)c2c1 | i | i | 19* | i | i
COc1ccc(CC2c3cc(OC)c(OC)cc3CCN2C)cc1O (stereo not given) | i | i | i | i | i
CN(C)C(=O)Oc1ccc2c(c1)O/C(=C\c1cccc([N+](=O)[O-])c1)C2=O | i | i | i | i | i
O=C(NCCN1CCCCC1)c1ccc(Cl)nc1Cl | i | i | i | i | i
